Assay results as given in ChEMBL document CHEMBL3244354, “Syntheses and biological activities of 7 beta-methyl steroids” (J Med Chem, 1979).
The source made the active and inactive calls. No cut-off for these calls is given here.

Assays:
13762 [1] = assay: Antitumor activity against rat 13762 cells allografted in Fischer 344 rat assessed as tumor weight at 100 mg/kg, ip qd for 20 days relative to control; assay type: functional; conditions: route intraperitoneal
How it was run: (§1)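 Female Fischer 344 rats, about 40 days old, received subcutaneous right-side grafts of 13762 mammary adenocarcinoma on day 0. From day 1 they got test compound in sesame oil ip daily for 20 days at 10 or 100 (mg/kg)/day. Vehicle controls got 0.5 mL/day. Endpoints were survivors/treated and FBW (minus tumor)/IBW. Tumor weight, final tumor size (length + width/2), and organ weights per 100 g were reported as % control.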

13762 [2] = assay: Antitumor activity against rat 13762 cells allografted in Fischer 344 rat assessed as host survival at 100 mg/kg, ip qd for 20 days; assay type: functional, organism-based; parameters: dose 100 mg/kg; how it was run: as §1
Rattus norvegicus [3] = assay: Toxicity in rat 13762 cells allografted in Fischer 344 rat assessed as ratio of final body weight to initial body weight at 100 mg/kg, ip qd for 20 days; assay type: organism-based; parameters: dose 100 mg/kg, route intraperitoneal; conditions: in vivo, 480 h; how it was run: as §1
Rattus norvegicus [4] = assay: Effect on ovarian weight in rat 13762 cells allografted Fischer 344 rat at 100 mg/kg, ip qd for 20 days relative to control; assay type: functional; conditions: route intraperitoneal; how it was run: as §1
Rattus norvegicus [5] = assay: Effect on uterine weight in rat 13762 cells allografted Fischer 344 rat at 100 mg/kg, ip qd for 20 days relative to control; assay type: functional; conditions: route intraperitoneal; how it was run: as §1
Rattus norvegicus [6] = assay: Effect on spleen weight in rat 13762 cells allografted Fischer 344 rat at 100 mg/kg, ip qd for 20 days relative to control; assay type: functional; conditions: route intraperitoneal; how it was run: as §1
Rattus norvegicus [7] = assay: Effect on adrenal weight in rat 13762 cells allografted Fischer 344 rat at 100 mg/kg, ip qd for 20 days relative to control; assay type: functional; conditions: route intraperitoneal; how it was run: as §1
Rattus norvegicus [8] = assay: Effect on thymus weight in rat 13762 cells allografted Fischer 344 rat at 100 mg/kg, ip qd for 20 days relative to control; assay type: functional; conditions: route intraperitoneal; how it was run: as §1
Rattus norvegicus [9] = assay: Effect on pituitary weight in rat 13762 cells allografted Fischer 344 rat at 100 mg/kg, ip qd for 20 days relative to control; assay type: functional, Pituitary gland cell; conditions: route intraperitoneal; how it was run: as §1
Rattus norvegicus [10] = assay: Androgenic activity in castrate rat assessed as ventrol prostate weight at 3 mg, sc qd for 7 days by autopsy analysis (reference value: 17.5 +/- 0.41 mg); assay type: functional, Prostate gland
Rattus norvegicus [11] = assay: Androgenic activity in castrate rat assessed as seminal vesicle weight at 3 mg, sc qd for 7 days by autopsy analysis (reference value: 13.6 +/- 0.19 mg); assay type: functional
Rattus norvegicus [12] = assay: Myotrophic activity in castrate rat assessed as levator ani weight at 3 mg, sc qd for 7 days by autopsy analysis (reference value: 23.6 +/- 1.08 mg); assay type: functional
Rattus norvegicus [13] = assay: Androgenic activity in castrate rat assessed as change in body weight at 3 mg, sc qd for 7 days by autopsy analysis (reference value: 88 gram); assay type: functional
13762 [14] = assay: Antitumor activity against rat 13762 cells allografted in Fischer 344 rat assessed as host survival at 10 mg/kg, ip qd for 20 days; assay type: functional, organism-based; parameters: dose 10 mg/kg; how it was run: as §1
Rattus norvegicus [15] = assay: Toxicity in rat 13762 cells allografted in Fischer 344 rat assessed as ratio of final body weight to initial body weight at 10 mg/kg, ip qd for 20 days; assay type: organism-based; parameters: dose 10 mg/kg, route intraperitoneal; conditions: in vivo, 480 h; how it was run: as §1
13762 [16] = assay: Antitumor activity against rat 13762 cells allografted in Fischer 344 rat assessed as tumor weight at 10 mg/kg, ip qd for 20 days relative to control; assay type: functional; conditions: route intraperitoneal; how it was run: as §1
13762 [17] = assay: Antitumor activity against rat 13762 cells allografted in Fischer 344 rat assessed as final tumor size at 10 mg/kg, ip qd for 20 days relative to control; assay type: functional; conditions: route intraperitoneal; how it was run: as §1
Rattus norvegicus [18] = assay: Effect on ovarian weight in rat 13762 cells allografted Fischer 344 rat at 10 mg/kg, ip qd for 20 days relative to control; assay type: functional; conditions: route intraperitoneal; how it was run: as §1
Rattus norvegicus [19] = assay: Effect on uterine weight in rat 13762 cells allografted Fischer 344 rat at 10 mg/kg, ip qd for 20 days relative to control; assay type: functional; conditions: route intraperitoneal; how it was run: as §1
Rattus norvegicus [20] = assay: Effect on spleen weight in rat 13762 cells allografted Fischer 344 rat at 10 mg/kg, ip qd for 20 days relative to control; assay type: functional; conditions: route intraperitoneal; how it was run: as §1
Rattus norvegicus [21] = assay: Effect on adrenal weight in rat 13762 cells allografted Fischer 344 rat at 10 mg/kg, ip qd for 20 days relative to control; assay type: functional; conditions: route intraperitoneal; how it was run: as §1
Rattus norvegicus [22] = assay: Effect on thymus weight in rat 13762 cells allografted Fischer 344 rat at 10 mg/kg, ip qd for 20 days relative to control; assay type: functional; conditions: route intraperitoneal; how it was run: as §1

SMILES	Activity 13762 [1] [%]	Activity 13762 [2]	Ratio (Rattus norvegicus [3])	Activity (Rattus norvegicus [4]) [%]	Activity (Rattus norvegicus [5]) [%]	Activity (Rattus norvegicus [6]) [%]	Activity (Rattus norvegicus [7]) [%]	Activity (Rattus norvegicus [8]) [%]	Activity (Rattus norvegicus [9]) [%]	Activity (Rattus norvegicus [10]) [mg]	Activity (Rattus norvegicus [11]) [mg]	Activity (Rattus norvegicus [12]) [mg]	Activity (Rattus norvegicus [13]) [g]	other results
C[C@H]1CC2=CC(=O)CC[C@]2(C)[C@H]2CC[C@@]3(C)[C@@H](CC[C@]3(C)O)[C@H]12 [CALUSTERONE]	123	Active	1.64	60	148	115	73	57	80					
CCC(=O)O[C@H]1CC[C@H]2[C@@H]3CCC4=CC(=O)CC[C@]4(C)[C@H]3CC[C@]12C [TESTOSTERONE PROPIONATE]										126	65.9	68.2	98	
C[C@H]1CC2=CC(=O)CC[C@]2(C)[C@H]2CC[C@]3(C)[C@@H](O)CC[C@H]3[C@H]12	103	Active	1.58	72	202	108	70	47	73					
CC(=O)O[C@H]1CC[C@H]2[C@@H]3[C@@H](C)C[C@H]4CC(=O)CC[C@]4(C)[C@H]3CC[C@]12C	132	Active	1.81	62	151	108	68	48	56	81.4	45.8	63.3	90	Activity 13762 [14]: Active; Ratio (Rattus norvegicus [15]): 1.58; Activity 13762 [16]: 84%; Activity 13762 [17]: 90%; Activity (Rattus norvegicus [18]): 77%; Activity (Rattus norvegicus [19]): 143%; Activity (Rattus norvegicus [20]): 77%; Activity (Rattus norvegicus [21]): 68%; Activity (Rattus norvegicus [22]): 71%
CC(=O)O[C@H]1CC[C@H]2[C@@H]3CC[C@H]4CSC[C@]4(C)[C@H]3CC[C@]12C										61.9	48.6	65.2	95	
CC(=O)O[C@H]1CC[C@H]2[C@@H]3[C@@H](C)C[C@H]4CSC[C@]4(C)[C@H]3CC[C@]12C	133	Active	1.55	87	128	145	87	79	90	18.6	11.8	25.7	90	Activity 13762 [14]: Active; Ratio (Rattus norvegicus [15]): 1.5; Activity 13762 [16]: 85%; Activity 13762 [17]: 85%; Activity (Rattus norvegicus [18]): 105%; Activity (Rattus norvegicus [19]): 124%; Activity (Rattus norvegicus [20]): 81%; Activity (Rattus norvegicus [21]): 101%; Activity (Rattus norvegicus [22]): 125%
CC(=O)O[C@H]1CC[C@H]2[C@@H]3CCC4=CC(=O)CC[C@]4(C)[C@H]3CC[C@]12C	123	Active	1.68	65	179	100	88	31	71					
